Legend:
Aromatase = molecular target: T1, Aromatase (Homo sapiens, UniProt P11511); experiment: Inhibition of recombinant human aromatase expressed in baculovirus infected insect cells using O-benzyl fluorescein benzyl ester as substrate in presence of NADPH generating system by fluorescence based analysis
T1 sequence (P11511 whole entry): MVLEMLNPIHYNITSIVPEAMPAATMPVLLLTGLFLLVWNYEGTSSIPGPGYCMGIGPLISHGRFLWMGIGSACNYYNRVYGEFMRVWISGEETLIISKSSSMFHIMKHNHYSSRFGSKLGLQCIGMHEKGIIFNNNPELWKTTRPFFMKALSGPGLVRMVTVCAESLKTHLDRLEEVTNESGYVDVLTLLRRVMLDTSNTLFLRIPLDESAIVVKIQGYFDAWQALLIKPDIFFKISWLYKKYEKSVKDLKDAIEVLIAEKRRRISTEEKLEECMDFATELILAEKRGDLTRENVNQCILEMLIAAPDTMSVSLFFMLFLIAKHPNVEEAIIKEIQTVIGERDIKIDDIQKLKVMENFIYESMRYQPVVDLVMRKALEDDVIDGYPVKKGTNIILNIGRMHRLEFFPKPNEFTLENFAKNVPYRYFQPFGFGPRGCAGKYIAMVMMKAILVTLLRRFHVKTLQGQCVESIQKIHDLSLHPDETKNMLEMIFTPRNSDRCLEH

T47D = experiment: Cytotoxicity against human T47D cells assessed as reduction in cell growth measured after 48 hrs by MTT assay; format: functional, cell-based
In short: (§1)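 T47-D cells kept in RPMI-1640 with 2 mM L-glutamine, insulin, 4.5 g/L glucose and 10% FBS. MRC-5 cells kept in DMEM with 10% FBS. Cells seeded at 10,000-20,000 per well and preincubated 24 h at 37 °C in 5% CO2. Serial dilutions added, then incubated 48 h. MTT for 2-4 h, formazan dissolved in DMSO, read at 550/650 nm. IC50 is the concentration giving 50% growth inhibition.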

MRC5 = experiment: Cytotoxicity against human MRC5 cells assessed as reduction in cell growth measured after 48 hrs by MTT assay; format: cell-based; conditions: MRC5, 48 h; in short: as §1
Homo sapiens = organism: Homo sapiens; experiment: Selectivity index, ratio of IC50 for human MRC5 cells by MTT assay to IC50 for human recombinant aromatase expressed in baculovirus infected insect cells
[1] = Homo sapiens, T47D, 48 h, read-out: IC50

| Structure (SMILES) | IC50 (Aromatase) | IC50 (T47D; [1]) | IC50 (MRC5) | Ratio IC50 (Homo sapiens) | IC50 (T47D; t47d) |
| --- | --- | --- | --- | --- | --- |
| COc1ccc(S(=O)(=O)Nc2cccc(NS(=O)(=O)c3ccc(OC)cc3)c2)cc1 | 0.53 µM | > 50 µg/mL | > 50 µg/mL | > 210 |  |
| N#Cc1ccc(S(=O)(=O)NCc2ccc(CNS(=O)(=O)c3ccc(C#N)cc3)cc2)cc1 | 0.66 µM | > 50 µg/mL | 92.8 µM | 141 |  |
| O=S(=O)(Nc1cccc(NS(=O)(=O)c2ccc(Cl)cc2)c1)c1ccc(Cl)cc1 | 0.78 µM | 87.2 µM | 63.1 µM | 80.9 |  |
| S=C(NCc1cccc(CNC(=S)Nc2ccc(Cl)cc2)c1)Nc1ccc(Cl)cc1 | 5.5 µM |  |  |  |  |
| O=S(=O)(NCc1cccc(CNS(=O)(=O)c2ccc3ccccc3c2)c1)c1ccc2ccccc2c1 | 0.21 µM | > 50 µg/mL | > 50 µg/mL | > 461 |  |
| N#Cc1ccc(S(=O)(=O)NCc2cccc(CNS(=O)(=O)c3ccc(C#N)cc3)c2)cc1 | 0.16 µM | 69.3 µM | > 50 µg/mL | > 670 |  |
| COc1cccc2c1C(=O)c1c(O)c3c(c(O)c1C2=O)C[C@@](O)(C(=O)CO)C[C@@H]3O[C@H]1C[C@H](N)[C@H](O)[C@H](C)O1 [DOXORUBICIN] |  | 0.88 µM | 2.19 µM |  |  |
| O=[N+]([O-])c1ccc(S(=O)(=O)NCc2cccc(CNS(=O)(=O)c3ccc([N+](=O)[O-])cc3)c2)cc1 | 0.37 µM | 39.3 µM | > 50 µg/mL | > 267 |  |
| O=S(=O)(NCc1cccc(CNS(=O)(=O)c2ccc(C(F)(F)F)cc2)c1)c1ccc(C(F)(F)F)cc1 | 0.43 µM | 75.4 µM | 74.6 µM | 173 |  |
| O=[N+]([O-])c1ccc(NC(=S)NCc2cccc(CNC(=S)Nc3ccc([N+](=O)[O-])cc3)c2)cc1 | 0.8 µM |  |  |  |  |
| O=[N+]([O-])c1ccccc1S(=O)(=O)NCc1cccc(CNS(=O)(=O)c2ccccc2[N+](=O)[O-])c1 | 3.67 µM | 75.4 µM | > 50 µg/mL | > 26.9 |  |

More lines, main results first:

| IC50 (Aromatase) | Structure (SMILES) | IC50 (T47D; [1]) | IC50 (MRC5) | Ratio IC50 (Homo sapiens) | IC50 (T47D; t47d) |
| --- | --- | --- | --- | --- | --- |
| 2.75 µM | O=[N+]([O-])c1cccc(S(=O)(=O)NCc2cccc(CNS(=O)(=O)c3cccc([N+](=O)[O-])c3)c2)c1 | > 50 µg/mL | > 50 µg/mL | > 35.9 |  |
| 0.13 µM | Cc1ccc(S(=O)(=O)NCc2cccc(CNS(=O)(=O)c3ccc(C)cc3)c2)cc1 | 43.9 µM | > 50 µg/mL | > 865 |  |
| 3.3 µM | Nc1cccc(S(=O)(=O)NCc2cccc(CNS(=O)(=O)c3cccc(N)c3)c2)c1 | 90.6 µM | > 50 µg/mL | > 33.9 |  |
| 0.06 µM | O=S(=O)(NCc1cccc(CNS(=O)(=O)c2ccc(Br)cc2)c1)c1ccc(Br)cc1 |  | > 50 µg/mL | > 1450 | Nd(Insoluble) |
| 2.19 µM | O=S(=O)(NCc1cccc(CNS(=O)(=O)c2ccc(F)cc2)c1)c1ccc(F)cc1 |  | > 50 µg/mL | > 50.5 | Nd(Insoluble) |
| 0.28 µM | CC(=O)c1ccc(S(=O)(=O)NCc2cccc(CNS(=O)(=O)c3ccc(C(C)=O)cc3)c2)cc1 | > 50 µg/mL | > 50 µg/mL | > 357 |  |
| 3.2 µM | Cc1cc(C)c(C)c(S(=O)(=O)NCc2cccc(CNS(=O)(=O)c3c(C)c(C)cc(C)c3C)c2)c1C | 30.9 µM | 80.9 µM | 25.3 |  |
| 11.6 µM | COc1ccc(S(=O)(=O)NCc2cccc(CNS(=O)(=O)c3ccc(OC)cc3)c2)cc1 | 75.3 µM | > 50 µg/mL | > 9.04 |  |
| 0.05 µM | O=S(=O)(NCc1cccc(CNS(=O)(=O)c2ccc(Cl)cc2)c1)c1ccc(Cl)cc1 | 37.5 µM | 68.5 µM | 1370 |  |
| > 12.5 µM | Cc1cc(C)c(C)c(S(=O)(=O)NCc2ccc(CNS(=O)(=O)c3c(C)c(C)cc(C)c3C)cc2)c1C | > 50 µg/mL | 16.3 µM |  |  |
